Data as given in ChEMBL document CHEMBL2311534, “Synthesis and antiplasmodial evaluation of novel (4-aminobutyloxy)quinolines” (Bioorg Med Chem Lett, 2013).
pIC50: −log10 of the molar value.

Columns and labels:
Plasmodium falciparum [1] = assay: Antiplasmodial activity against erythrocyte form of chloroquine-sensitive Plasmodium falciparum D10 by parasite lactate dehydrogenase assay; assay type: functional, organism-based
Summary of the method: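 Asexual erythrocyte-stage cultures were maintained by a modified Trager–Jensen method. Samples were made as 20 mg/mL stocks in 100% DMSO and diluted in complete medium. The top test concentration was 100 µg/mL, with twofold serial dilution to 10 concentrations (lowest 0.2 µg/mL). Growth was read by parasite lactate dehydrogenase assay in triplicate on one occasion. IC50 came from full dose-response curves.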

[2] = Selectivity index, ratio of IC50 for CHO cells to IC50 for chloroquine-sensitive Plasmodium falciparum D10; assay type: toxicity, cell-based; settings: hamster, read-out: Ratio IC50
Summary of the method: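 Computed as IC50 from the CHO MTT assay divided by IC50 from the D10 pLDH assay. Both IC50 values came from full dose-response curves, each run in triplicate on one occasion.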

Plasmodium falciparum [3] = assay: Antiplasmodial activity against erythrocyte form of chloroquine-resistant Plasmodium falciparum Dd2 by parasite lactate dehydrogenase assay; assay type: functional, organism-based
Summary of the method: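 Continuous culture of asexual erythrocyte stages (modified Trager–Jensen); growth read by parasite lactate dehydrogenase assay (modified Makler). Samples from 20 mg/mL DMSO stock, diluted in complete medium; full dose-response, twofold serial dilutions from 100 µg/mL to 0.2 µg/mL (10 concentrations); chloroquine reference. Triplicate on one occasion; IC50 from non-linear curve fitting.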

CHO = assay: Cytotoxicity against CHO cells by MTT assay; assay type: cell-based; settings: Cricetulus griseus
Summary of the method: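 CHO cell growth and survival was read colorimetrically with MTT. Samples were diluted in complete medium on the day of testing as 10-fold serial dilutions to 6 concentrations (100 down to 0.001 µg/mL). Emetine served as reference. Tests were run in triplicate on one occasion. IC50 was obtained by non-linear dose-response curve fitting.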

Plasmodium falciparum [4] = assay: Resistance index, ratio of IC50 for chloroquine-resistant Plasmodium falciparum Dd2 to IC50 for chloroquine-sensitive Plasmodium falciparum D10; assay type: functional

Row | SMILES | pIC50 (Plasmodium falciparum [1]) | selectivity ratio [2] | pIC50 (Plasmodium falciparum [3]) | pIC50 (CHO) | Ratio IC50 (Plasmodium falciparum [4])
1 | CCN(CC)CCCCOc1cccc2cccnc12 | 4.31 | – | – | – | –
2 | CCN(CC)CCCCOc1ccc(Cl)c2cccnc12 | 4.76 | – | – | – | –
3 | CCN(CC)CCCCOc1c(I)cc(Cl)c2cccnc12 | 5.04 | – | – | – | –
4 | CCN(CC)CCC(C)COc1cccc2cccnc12 (configuration not stated) | 4.00 | – | – | – | –
5 | CCN(CC)CCC(C)COc1c(Cl)cc(Cl)c2cccnc12 (configuration not stated) | 5.09 | – | – | – | –
6 | CCN(CC)CCC(C)COc1c(Cl)cc(Cl)c2ccc(C)nc12 (configuration not stated) | 5.40 | 57 | 6.17 | 3.65 | 0.17
7 | CCN(CC)CCC(C)COc1c(I)cc(Cl)c2cccnc12 (configuration not stated) | 4.89 | – | – | – | –
8 | CCN(CC)CCC(C)COc1c(I)cc(I)c2cccnc12 (configuration not stated) | 4.86 | – | – | – | –
9 | CCN(CC)CCC(C)COc1c(Br)cc(Br)c2cccnc12 (configuration not stated) | 5.06 | – | – | – | –
10 | CCN(CC)CCCCOc1ccc2ncccc2c1 | 5.22 | – | – | – | –
11 | CCN(CC)CCCCOc1cccc2ncccc12 | 4.99 | – | – | – | –
12 | Clc1ccc(CNCCCCOc2ccc(Cl)c3cccnc23)cc1 | 5.00 | – | – | – | –
13 | CC(CCNCc1ccc(Cl)cc1)COc1cccc2cccnc12 (configuration not stated) | 5.25 | – | – | – | –
14 | Cc1ccc2c(Cl)cc(Cl)c(OCC(C)CCNCc3ccc(Cl)cc3)c2n1 (configuration not stated) | 5.61 | 2 | 6.59 | 5.39 | 0.11
15 | CC(CCNCc1ccc(Cl)cc1)COc1c(I)cc(I)c2cccnc12 (configuration not stated) | 5.04 | – | – | – | –
16 | Clc1ccc(CNCCCCOc2ccc3ncccc3c2)cc1 | 5.14 | 29 | < 6.00 | 3.67 | –
17 | Clc1ccc(CNCCCCOc2cccc3ncccc23)cc1 | 5.15 | 34 | – | 3.62 | –
18 | CC(CCNCc1ccc(Cl)cc1)COc1cccc2ncccc12 (configuration not stated) | 4.64 | – | – | – | –
19 | CCN(CC)CCC(C)Cc1cc(Cl)c2cccnc2c1O (configuration not stated) | 6.00 | 5 | 6.82 | 5.32 | 0.15
20 | CC[C@H]1CN2CCc3cc(OC)c(OC)cc3[C@@H]2C[C@@H]1C[C@H]1NCCc2cc(OC)c(OC)cc21 [EMETINE] | – | – | – | 6.77 | –
